L929 necroptosis – L929 zVAD cell death inhibition. 0.38% of 220,000 active. L929 zVAD necroptosis rescue, ATP luminescence, 24 h; with zVAD 60 µM. viability rescue, % at 10 µM;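 active means activation, scaled between plate controls, above about 75%, limit read from the data; inactive means activation under that limit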;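 further: 0% = zVAD with DMSO and 100% = DMSO alone without zVAD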
PfM18AAP inh – blocks P. falciparum M18 aspartyl aminopeptidase; 1.2% of 290,000 active; AID 1822; recombinant PfM18AAP, H-Glu-NHMec fluorogenic cleavage; inhibition, % at 7.35 µM;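 active means inhibition above the campaign mean inhibition over all tested compounds plus 3 SD, cut at about 28% in these data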;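 further: 0% = plate median of test compound wells and 100% = 2 mM ZnCl2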
RBBP9 inhibitor – human RBBP9 hydrolase inhibition; O75884; recombinant RBBP9, FP-Rh probe fluorescence polarization; inhibition, % at 7.94 µM; 0.2% of 220,000 active; AID 1515;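 active means inhibition above the campaign mean of all tested compounds plus 3 SD, cut at about 14% in these data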;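 further: plate controls were DMSO wells with RBBP9 for no effect and wells lacking RBBP9 protein for full effect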
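Material: RBBP9 protein. Amount: RBBP9 at 2.5 µM in dispensed solution, before mixing. Schedule: 30 min then 45 min, 25 °C. Medium: Tris buffer pH 8.0, NaCl, Pluronic. Measured by: fluorescence polarization. Measure: percent inhibition from mP, scaled between DMSO and no-protein wells. Replication: one well per compound.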
p97 inhibitor – blocks human p97 ATPase activity | inhibition, % at 8 µM | recombinant p97 ATPase, Kinase-Glo ATP luminescence, 3 h | 0.42% of 220,000 active | AID 1481; in the data active means inhibition above about 15%;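 further: 0% = DMSO vehicle and 100% = wells lacking enzyme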
TNF death inh – blocks TNF-alpha induced death of Jurkat FADD-/- cells | Jurkat FADD-/- TNF necroptosis rescue, ATP luminescence, 24 h; 0 = TNF only, 100 = no-TNF cells | activation (protection from cell death), % at 10 µM | 0.068% of 220,000 active;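 active means activation, meaning protection from cell death, of at least 50% relative to plate controls; inactive means activation below 50%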;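 further: necroptosis triggered by 40 ng/mL TNF-alpha added together with compound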
Wee1 degr inh – inhibitors of human Wee1 degradation | HeLa Luc-Wee1K328M stability, luciferase luminescence; 100% = proteasome inhibitor MG132 effect | reporter increase, % at 5 µM | 1.2% of 220,000 active | AID 1321;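 active means activation above the mean of all tested compounds plus 3 SD, set per screening run, cut at about 8.8% in these data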;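 further: cells exposed to compound for 20 h before luminescence read; 0% = DMSO alone and 100% = MG132 at 30 µM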
Target sequence (P30291 whole entry K328M): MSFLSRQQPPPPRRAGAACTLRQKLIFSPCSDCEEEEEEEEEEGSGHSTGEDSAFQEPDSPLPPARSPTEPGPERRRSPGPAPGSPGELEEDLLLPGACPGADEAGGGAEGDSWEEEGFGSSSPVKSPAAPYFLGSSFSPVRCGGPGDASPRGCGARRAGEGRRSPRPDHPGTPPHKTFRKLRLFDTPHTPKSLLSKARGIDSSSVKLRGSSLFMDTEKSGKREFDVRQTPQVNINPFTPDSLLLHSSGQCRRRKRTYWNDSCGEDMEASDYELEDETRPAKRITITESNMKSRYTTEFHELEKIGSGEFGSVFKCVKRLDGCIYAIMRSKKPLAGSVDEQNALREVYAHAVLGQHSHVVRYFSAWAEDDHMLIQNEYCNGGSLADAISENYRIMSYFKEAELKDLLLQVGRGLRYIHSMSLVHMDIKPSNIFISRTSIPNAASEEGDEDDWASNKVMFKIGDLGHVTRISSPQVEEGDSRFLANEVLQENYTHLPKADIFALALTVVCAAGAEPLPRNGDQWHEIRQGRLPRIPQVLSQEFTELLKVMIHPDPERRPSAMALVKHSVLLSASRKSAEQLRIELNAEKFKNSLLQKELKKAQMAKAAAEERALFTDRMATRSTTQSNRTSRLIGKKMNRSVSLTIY
RBBP9 inh conf – human RBBP9 inhibition, confirmation | inhibition, % at 7.94 µM | recombinant RBBP9, FP-Rh probe fluorescence polarization | shares compounds with RBBP9 inhibitor | 36% of 410 active;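 active means inhibition above the hit cutoff derived for the primary screen, cut at about 15% in these data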;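 further: 0% = RBBP9 with DMSO and 100% = wells lacking RBBP9 protein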
Numbers without * were called inactive; . = no result shown. Hits are enriched below; roughly 2.7% of the tested compounds scored in any of these assays.

SMILES	L929 necroptosis	PfM18AAP inh	RBBP9 inhibitor	p97 inhibitor	TNF death inh	Wee1 degr inh	RBBP9 inh conf
CCCCCc1ccc(OCCCC[n+]2cccc(C)c2)c(CCCCC)c1	4.0	4.0	14.8*	11.7	-10.9	1.7	0.1
COC(=O)COc1ccc2c(=O)c(-c3ccccc3OC)coc2c1	6.0	0.4	19.1*	6.0	-0.6	5.3	6.6
CCC(=O)Oc1ccc(C/C(=N\O)c2ccc(O)cc2O)o1	1.9	15.7	30.6*	8.2	-1.5	0.5	51.8*
CC1Cc2cc(/C(O)=C3/C(=O)C(=O)N(CCCn4ccnc4)C3c3ccncc3)ccc2O1 (centres undefined)	0.3	1.0	14.4*	3.3	-1.8	0.4	4.3
Cc1ccc(/C(O)=C/C(=O)C(=O)NC23CC4CC(CC(C4)C2)C3)cc1	1.5	-8.3	-2.0	1.8	1.0	2.2	.
CC(C)(C)c1cc(C(=O)Nc2cccnc2)cc(C(=O)Nc2cccnc2)c1	.	3.5	.	.	.	.	.
O=C(O)c1cc(S(=O)(=O)N2CCOCC2)ccc1N1CCCCC1	4.9	-7.1	-1.0	1.7	-0.1	-3.0	.
CCOc1cc(-c2ccc(N)c(OCC)c2)ccc1N	-0.5	-7.5	16.3*	-3.9	-1.2	-1.0	28.7*
Cc1ccc(CCP(=O)(O)CN2CCOCC2)cn1	-0.1	11.1	17.6*	4.0	-0.6	1.1	-1.7
Cc1sc(NC(=O)c2ccco2)c(C(Nc2ccccn2)c2ccccc2)c1C (centres undefined)	-0.1	2.1	21.1*	5.4	4.3	5.2	-2.3
CCOC(=O)N1CCC(N2Cc3cccc(C(=O)Nc4ccc(N(CC)CC)cc4C)c3C2=O)CC1	.	22.1	.	.	.	.	.
CCC(=O)Nc1ccc2c(c1)ncn2-c1ccccc1C	0.8	-7.9	-9.1	1.6	1.4	-0.3	.
O=C(Cc1cccs1)Nc1nnc(-c2ccccc2)s1	5.4	2.7	1.4	2.8	12.5	-2.9	.
COc1ccc(OCc2nnc(SCC(=O)NC3CCCCC3)o2)cc1	.	-8.3	.	.	.	.	.
O=C(CN(C(=O)CCC(=O)Nc1ccccn1)C1CCCC1)NCc1ccc(F)cc1	.	-1.2	.	.	.	.	.
CC(=O)c1c(C(C)=O)c(C)n(-c2cccc3cccnc23)c1C	-2.3	3.9	28.7*	-2.7	-1.4	1.0	4.0
CSc1nc(Cl)cc(=O)[nH]1	0.3	0.8	14.8*	6.1	2.5	-0.7	1.0
Cn1cc(P(=S)(N2CCOCC2)N2CCOCC2)cc1P(=O)(N1CCOCC1)N1CCOCC1	1.0	23.4	-3.7	-2.5	-0.4	6.7	.
Cc1csc(NC(=O)CSc2nnc(-c3cc(C)on3)o2)n1	0.5	19.1	7.2	8.3	1.3	-1.2	.
O=C(O)c1ccc(NC2=Nc3cccc4cccc2c34)cc1	0.8	-2.6	14.8*	9.0	3.1	-2.4	4.6
Cc1[nH]n(-c2ccccc2)c(=O)c1C=Nc1cccc2cccnc12	12.4	6.8	-0.6	4.0	-5.7	2.2	.
O=C(Nc1ccc(F)cc1)c1cc(-c2ccncc2)nc2c(Cl)cccc12	.	-1.0	.	.	.	.	.
O=C1c2ccccc2NC(c2cccc(O)c2)N1Cc1ccco1 (centres undefined)	0.0	5.3	14.7*	7.6	-1.6	-1.5	29.3*
Cc1cccc2cc(CN(CCCN(C)C)C(=S)NCCc3ccccc3)c(=O)[nH]c12	-0.7	-0.5	17.1*	0.7	7.1	-0.5	26.7*
CCCOc1ccc(/C=N/NC(=O)CSc2ccccn2)cc1OC	2.2	-7.1	16.9*	5.6	3.0	4.5	9.4
SMILES	L929 necroptosis	PfM18AAP inh	RBBP9 inhibitor	p97 inhibitor	TNF death inh	Wee1 degr inh	RBBP9 inh conf
CC(C)CCNC(=O)C(C)N(Cc1ccc(F)cc1)C(=O)c1ccc(CN2CCOCC2)o1 (centres undefined)	0.4	-2.0	-7.9	0.1	2.2	0.5	.
c1ccc(-n2cnc3ccccc32)cc1	74.9	5.2	-7.3	4.7	1.2	5.1	.
O=C1C(CSCc2ccccc2)NC(=S)N1c1ccccc1 (centres undefined)	1.3	-3.7	29.9*	10.6	-1.1	-2.8	19.6*
COc1cccc(Nc2ccc(C(=O)O)cc2N)c1	.	5.0	.	.	.	.	.
Cc1ccn2c(Nc3ccc4c(c3)OCO4)c(-c3ccc(O)cc3)nc2c1	0.2	31.1*	17.4*	0.0	-0.3	3.6	27.8*
COCCNC(=O)Cn1nc(-c2ccc(C)cc2)ccc1=O	.	-3.3	.	.	.	.	.
COc1cccc(CNC(=O)CN(C)S(=O)(=O)c2cccc3cccnc23)c1	-0.5	-5.1	20.9*	1.7	-0.4	-0.5	1.8
O=C(O)c1ccc(-c2nc(-c3ccc(Cl)cc3)cs2)cc1	0.6	-0.9	-4.3	-1.2	0.7	7.7	.
CN(Cc1nc(Cc2cccc(F)c2)no1)CC1CCOCC1	1.4	-4.9	-7.1	-5.0	1.8	5.3	.
COc1ccc(/C=N/Nc2nccnc2Cl)c(OC)c1	0.0	4.6	-1.1	-11.0	-1.1	1.1	.
Cc1ccc(S(=O)(=O)N(C)c2ccccc2)cc1	0.3	5.4	14.4*	3.5	-1.0	-0.6	-10.7
Cc1cc[n+](CC(=O)Nc2cc(C(F)(F)F)ccc2Cl)cc1	-0.3	-13.7	17.9*	2.2	-2.6	-2.4	4.3
CC(=O)N(c1ccc2oc(=O)sc2c1)S(=O)(=O)c1ccccc1	2.4	28.6*	17.3*	5.0	-0.3	-0.2	4.5
CCOCC(=O)Nc1nc2ccc(OC)cc2s1	24.8	-1.5	-9.5	-3.2	10.7	0.8	.
COc1ccc(-n2nnc3c(=O)n(C/C=C/c4ccccc4)cnc32)cc1	0.2	11.8	15.2*	5.8	-2.2	2.7	9.9
CCC(=O)Nc1ccc(C(=O)CSc2nc3ccccc3[nH]2)cc1	.	-0.1	-4.8	6.3	1.1	-1.8	.
COc1ccc2c(c1)CC(C1(O)C(=O)Nc3ccccc31)C2=O (centres undefined)	-0.4	-6.3	19.0*	0.5	-1.9	1.8	1.7
CCOC(=O)C1CCCN(C(=S)Nc2ccc(F)cc2)C1 (centres undefined)	0.2	-9.0	23.2*	-2.6	1.3	-1.9	0.2
COCCCNc1c2c3c(cccc3[nH]c1=O)C(=O)c1ccccc1-2	5.3	3.4	48.8*	-6.3	-7.7	8.2	80.5*
OC(CN1CCc2ccccc2C1)c1ccccc1 (centres undefined)	1.3	-11.5	-4.6	-4.7	3.0	0.2	.
COc1ccc2c(c1)Sc1ccccc1N2	-0.2	7.6	15.9*	2.0	-1.8	-3.8	29.6*
